# High-throughput results (PubChem)
# HUVEC inhibit: human endothelial cell proliferation inhibition | actives 1.1% (n = 86,000) | viability, % at 10 µM (by protocol) | HUVEC proliferation, CellTiter-Glo luminescence, 72 h; active compounds read low | AID 648;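 active = viability at or below 30%; inactive = viability above 30%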;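 note: 100% = median luminescence of DMSO-only cell control wells on each plate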
# HCT116 bCat-KO: beta-catenin-lacking colon tumor cell growth suppression | HCT116 beta-catenin knockout viability, CellTiter-Glo, 60 h; active compounds read low | viability, % at 10 µM | actives 1.5% (n = 140,000) | AID 818;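 active = viability at or under a set limit, the compound median less 4 SD, cut at about 6% in these data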;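 note: 0% = Hyamine 1622 control at 20 µM and 100% = untreated cell control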
# HCT116 PTEN-null: growth suppressors of cells with PTEN tumor suppressor deletion; HCT116 PTEN-null viability, CellTiter-Glo, 60 h; active compounds read low; viability, % at 10 µM; actives 1.2% (n = 140,000);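 active = viability at or below a set limit, 4 SD under the median of all tested compounds, cut at about 3.7% in these data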;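 note: PTEN knockout HCT116 line with beta catenin targeted HCT116 as companion control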
# H69AR inhibit: blocks growth of human H69AR lung tumor cells; H69AR lung tumor viability, ATP luminescence, 72 h; active compounds read low; viability, % at 10 µM; actives 6% (n = 85,000);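 active = viability at or below 40%; inactive = viability above 40%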;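 note: multidrug resistant small cell line overexpressing MRP-1 efflux transporter; 100% = mean luminescence of untreated control wells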
# Lung fibro prol: blocks proliferation of human lung fibroblasts. AID 719. viability, % at 10 µM. actives 1.1% (n = 85,000). LL 47 human lung fibroblast viability, ATP luminescence; active compounds read low;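 active = viability at or below 50% in the single dose screen; inactive = viability above 50%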;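 note: compound exposure lasted 72 h before the ATP readout; 100% = median luminescence of untreated cell-only wells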
#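 Times – overnight cell rest, 72 h compound treatment at 37 °C · Test system – human lung fibroblast line LL 47, low passage · Amount – 1,150 cells in each well · Controls – cell-only wells, no compound · Doses – 0.1% DMSO in all compound wells · Measured by – CellTiter-Glo luminescence · Buffer or medium – IMEM plus 15% FBS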
# Active calls of the source: *; · = no result given. Many of the other results were omitted from the sample, so hits are more common in it than they were.
SMILES,HUVEC inhibit,HCT116 bCat-KO,HCT116 PTEN-null,H69AR inhibit,Lung fibro prol
COc1ccc(S(=O)(=O)Nc2cc(Cl)ccc2OC)cc1,38.8,18.5,18.3,19.3*,51.6
CCN(CC)S(=O)(=O)c1cc(NC(=O)CCCOc2ccc(C(C)=O)cc2)ccc1C,·,51.1,53.5,·,·
Cc1cccc(N2CCc3c2nc2ccc(Br)cc2c3N)c1,61.8,49.4,40.0,22.4*,98.9
CCC(=O)N1c2ccc(S(=O)(=O)CCC(=O)NC3CCCC3)cc2CC1C (centres undefined),88.8,88.4,95.6,93.4,103.2
COc1ccccc1NS(=O)(=O)c1ccc2c(c1)n(C)c(=O)n2C,·,77.3,82.2,·,·
CCc1ccc(-c2nc(CN3CCC(C(=O)NCCN(CC)c4ccccc4)CC3)c(C)o2)cc1,2.3*,1.9*,1.7*,1.6*,16.8*
CC(=O)N1CCN(CC(=O)Nc2ccccc2Sc2ccc(Cl)cc2)CC1,·,74.3,79.9,·,·
COc1ccc2nc3oc(C(=O)Nc4ccc(OC)c(OC)c4)cc3cc2c1,105.6,93.1,90.8,77.3,96.6
CN1CCN(S(=O)(=O)c2ccc3[nH]c(=O)oc3c2)CC1,·,97.9,107.0,·,·
O=C(OC(c1ccccc1)c1nccc2ccccc12)c1cc([N+](=O)[O-])cc([N+](=O)[O-])c1 (centres undefined),·,88.7,73.4,·,·
c1cc2c(cc1C1=Nn3c(nnc3C3CCCCC3)SC1)OCO2,75.2,48.5,38.3,29.5*,83.8
O=C1c2cccc3c([N+](=O)[O-])ccc(c23)C(=O)N1c1ccccn1,·,1.6*,1.4*,·,·
COc1ccc(Cl)cc1NC(=O)C1CSC(c2ccncc2)=N1 (centres undefined),84.2,69.4,72.7,30.4*,78.3
CCN(CC)c1ccc2c(c1)OC(N)=C(C#N)C2c1cccnc1 (centres undefined),·,16.6,18.0,·,·
Clc1ccc(N2CCN(c3ncnc4c3oc3ccccc34)CC2)cc1,27.4*,·,·,65.1,116.8
Cc1cc([N+](=O)[O-])cnc1Sc1nccn1C,·,101.5,104.9,·,·
Oc1[nH]c2c(Cl)cc(Cl)cc2c1N=NC(=S)NCC1CCCO1 (centres undefined),·,1.4*,0.5*,·,·
COc1cccc(C(=O)Nc2ccc(-c3nc4ccccc4o3)c(O)c2)c1,74.2,55.4,30.1,9.5*,78.9
O=C(CSc1nnc(-c2ccc(F)cc2)o1)c1ccc2c(c1)OCCO2,96.7,89.7,103.9,92.3,96.7
CCOC(=O)C1CCN(C(=O)c2c(C)oc3c2C(=O)c2ccccc2C3=O)CC1,·,1.1*,0.7*,·,·
CCN1CCCC1CNC(=O)C1CCN(Cc2nc(-c3cccc(Br)c3)oc2C)CC1 (centres undefined),18.2*,4.7*,6.2,52.5,29.0*
COc1cccc(NC(=O)CN2CCN(c3ccc(F)cc3)CC2)c1,109.0,100.1,90.0,28.0*,95.4
Fc1ccc(-n2nnnc2-c2cnc(-c3cccs3)nc2C(F)(F)F)cc1,·,28.4,22.3,·,·
CCOC(=O)c1c(NC(=O)c2cc3n(n2)C(C(F)(F)F)CC(c2cccs2)N3)sc(C)c1C (centres undefined),·,1.5*,1.0*,·,·
N=C1C(c2ccccc2)=C(O)CN1c1cccc(S(=O)(=O)Nc2cccc(C(F)(F)F)c2)c1,·,95.8,100.2,·,·
SMILES,HUVEC inhibit,HCT116 bCat-KO,HCT116 PTEN-null,H69AR inhibit,Lung fibro prol
Nc1nc(-c2ccccc2)nc2sc3c(c12)CCCC3,·,68.9,63.6,·,·
CCCCn1nc(C(=O)N[C@@H](CCSC)c2nc3ccccc3[nH]2)c2ccccc2c1=O,75.6,46.2,42.1,36.1*,97.0
N#Cc1c(NC(=O)CSc2nnnn2C2CCCC2)sc2c1CCCC2,102.2,89.0,110.7,7.7*,92.8
CCOc1ccc(-c2nn3c(-c4ccccc4)nnc3s2)cc1,19.4*,110.8,100.3,77.3,102.3
CCn1cnc2c1c(=O)n(CC(=O)Nc1ccc3c(c1)OC(F)(F)O3)c(=O)n2Cc1ccccc1,85.9,89.0,72.6,31.7*,84.0
Cc1ccccc1-n1c(O)c(/C=N/N2CCCCC2c2cccnc2)c(=O)[nH]c1=O (centres undefined),·,81.3,87.6,·,·
COc1cccc(C(=O)COC(=O)c2ccc(NC(C)=O)cc2)c1,·,97.3,96.8,·,·
COc1ccc2[nH]c(=O)c(CN(Cc3cccs3)Cc3nnnn3Cc3ccccc3)cc2c1,82.8,85.0,61.2,32.8*,97.1
O=C(Nc1ccc(Cl)c(Cl)c1)Nc1cc(C(=O)NC2CC2)ccc1Cl,·,41.1,34.9,·,·
